Source: ChEMBL document CHEMBL1275449, “Potent in vitro antifungal activities of naturally occurring acetylenic acids” (Antimicrob Agents Chemother, 2008)
In brackets after ≈: the same amount, converted by molar mass.

Experiments:
Type in all cases: functional, organism-based
Pichia kudriavzevii = assay: Antifungal activity against Candida krusei ATCC 6258 after 48 hrs by CLSI method; conditions: ATCC 6258, 48 h
In short: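 Candida inocula came from 24–72-h SD agar colonies suspended in saline. They were diluted by OD630 standard curve into RPMI 1640 (0.2% dextrose, 0.03% glutamine, 0.165 M MOPS, pH 7.0) to 1.5 × 10³ CFU/ml. Compounds were run as 11 twofold dilutions in 20% DMSO-saline, in duplicate, at 35°C for 48 h, with OD530 read before and after. Percent growth at the top concentration, IC50, MIC, and MFC (SD agar plating) were derived.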

Candida albicans [1] = assay: Antifungal activity against Candida albicans ATCC 14053 after 48 hrs by CLSI method; conditions: ATCC 14053, 48 h
In short: (§1)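 CLSI broth microdilution. Colonies from 24–72 h SD agar suspended in saline and sized by OD630 standard curve. Inoculum 1.5 × 10³ CFU/ml (final) in RPMI 1640 (0.2% dextrose, 0.03% glutamine, 0.165 M MOPS, pH 7.0). Twofold dilutions (11 levels) from 20% DMSO-saline, in duplicate. 35°C for 48 h, OD530 read before and after. IC50 fitted from % growth. MIC: no detectable growth. MFC: subculture onto SD agar.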

Trichophyton rubrum [2] = assay: Antifungal activity against Trichophyton rubrum ATCC MYA-4438 by CLSI method
In short: (§2)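 Growth scraped from 1- to 6-week-old potato dextrose slants and filtered through Miracloth. Diluted in 5% Alamar blue-RPMI 1640 (MOPS pH 7.0) to 2.7 × 10⁴ CFU/ml. Eleven twofold dilutions in duplicate. Fluorescence at 544 nm excitation/590 nm emission read before and after 35°C, 5 days. IC50 fitted from percent growth. MIC taken as no detectable growth; MFC from clear or blue wells plated on PD agar.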

Candida albicans [3] = assay: Antifungal activity against Candida albicans ATCC 32354 after 48 hrs by CLSI method; conditions: ATCC 32354, 48 h; in short: as §1
Candida albicans [4] = assay: Antifungal activity against Fluconazole resistant Candida albicans clinical isolate 17 after 48 hrs by CLSI method; in short: as §1
Trichophyton rubrum [5] = assay: Antifungal activity against Trichophyton rubrum ATCC 10218 by CLSI method; in short: as §2
Candida albicans [6] = assay: Antifungal activity against Fluconazole resistant Candida albicans clinical isolate 1 after 48 hrs by CLSI method; in short: as §1
Candida albicans [7] = assay: Antifungal activity against Candida albicans ATCC 60193 after 48 hrs by CLSI method; conditions: ATCC 60193, 48 h; in short: as §1
[8] = tested on: Trichophyton mentagrophytes; assay: Antifungal activity against Trichophyton mentagrophytes ATCC 9533 by CLSI method; in short: as §2
Candida albicans [9] = assay: Antifungal activity against Candida albicans ATCC 90028 after 48 hrs by CLSI method; conditions: ATCC 90028, 48 h; in short: as §1
Candida albicans [10] = assay: Antifungal activity against Candida albicans ATCC 200955 after 48 hrs by CLSI method; conditions: ATCC 200955, 48 h; in short: as §1
Candida tropicalis = assay: Antifungal activity against Candida tropicalis ATCC 750 after 48 hrs by CLSI method; conditions: ATCC 750, 48 h
In short: (§3)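 Yeast suspensions made from 3-5 colonies off 24-72 h SD agar plates in saline. They were diluted by OD630 standard curve in RPMI 1640 (0.2% dextrose, 0.03% glutamine, 0.165 M MOPS, pH 7.0) to 1.5 × 10³ CFU/ml. Twofold dilutions (11 concentrations, 20% DMSO-saline) run in duplicate. OD530 read before and after 35°C, 48 h. Line values are top test concentrations; no-growth endpoints give MIC/MFC.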

Candida parapsilosis = assay: Antifungal activity against Candida parapsilosis ATCC 22019 after 48 hrs by CLSI method; conditions: Lodderomyces parapsilosis, ATCC 22019, 48 h; in short: as §3

In the case of `OC(Cn1cncn1)(Cn1cncn1)c1ccc(F)cc1F` [FLUCONAZOLE], the IC50 (Pichia kudriavzevii) is reported as 126 µM, the MIC (Pichia kudriavzevii) is reported as 163 µM (≈ 50 µg/mL) and the IC50 (Candida albicans [1]) is reported as 0.5 µM. The MIC (Candida albicans [1]) was 1.3 µM (≈ 0.398 µg/mL), the IC50 (Trichophyton rubrum [2]) was 2.7 µM and the MIC (Trichophyton rubrum [2]) was 6.4 µM (≈ 1.96 µg/mL). For the same molecule, the IC50 (Candida albicans [3]) was 0.8 µM, the MIC (Candida albicans [3]) was 5.7 µM (≈ 1.75 µg/mL) and the IC50 (Candida albicans [4]) was 163 µM. For the same molecule, the IC50 (Trichophyton rubrum [5]) was 1.8 µM, the MFC (Trichophyton rubrum [5]) was 163 µM (≈ 50 µg/mL) and the MIC (Trichophyton rubrum [5]) was 1.9 µM (≈ 0.582 µg/mL). It also gave an IC50 (Candida albicans [6]) of 0.8 µM, an MIC (Candida albicans [6]) of 5.1 µM (≈ 1.56 µg/mL) and an IC50 (Candida albicans [7]) of 0.4 µM. For the same molecule, the MIC (Candida albicans [7]) was 0.6 µM (≈ 0.184 µg/mL), the IC50 [8] was 29.5 µM and the MIC [8] was 61.2 µM (≈ 18.7 µg/mL). For the same molecule, the IC50 (Candida albicans [9]) was 0.8 µM, the MIC (Candida albicans [9]) was 6.4 µM (≈ 1.96 µg/mL) and the IC50 (Candida albicans [10]) was 0.4 µM. For the same molecule, the MIC (Candida albicans [10]) was 1.3 µM (≈ 0.398 µg/mL), the IC50 (Candida tropicalis) was 4.3 µM and the MIC (Candida tropicalis) was 15.3 µM (≈ 4.69 µg/mL). The IC50 (Candida parapsilosis) was 3.4 µM and the MIC (Candida parapsilosis) was 10.2 µM (≈ 3.12 µg/mL).
